Test results published in PMC9521027 (ACS Omega, 2022).
Substitutions are numbered along the chain they refer to.

How the values were obtained:
[1] = molecular target: T1, URAT1 K393A mutant (Homo sapiens, UniProt Q96S37, K393A); experiment: 14C-uric acid binding assay with membrane protein; conditions: 2.5 μg membrane protein, 25 μM 14C-uric acid, 30 min
T1 sequence (Q96S37 1-553 K393A): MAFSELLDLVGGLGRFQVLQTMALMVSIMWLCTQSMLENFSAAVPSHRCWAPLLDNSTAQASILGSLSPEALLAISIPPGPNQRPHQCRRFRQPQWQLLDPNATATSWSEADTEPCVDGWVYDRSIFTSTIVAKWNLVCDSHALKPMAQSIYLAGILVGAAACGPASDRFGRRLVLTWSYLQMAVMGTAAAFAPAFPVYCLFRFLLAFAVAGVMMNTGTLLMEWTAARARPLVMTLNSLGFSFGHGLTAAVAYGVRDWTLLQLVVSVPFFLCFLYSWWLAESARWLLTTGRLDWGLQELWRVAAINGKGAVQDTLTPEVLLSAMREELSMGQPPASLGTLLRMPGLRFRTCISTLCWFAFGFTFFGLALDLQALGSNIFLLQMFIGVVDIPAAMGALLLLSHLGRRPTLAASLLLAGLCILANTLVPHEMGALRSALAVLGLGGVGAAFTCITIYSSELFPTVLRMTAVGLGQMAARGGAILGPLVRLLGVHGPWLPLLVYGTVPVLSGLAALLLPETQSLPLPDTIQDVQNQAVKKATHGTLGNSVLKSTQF
Method in brief: (§1)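 Membranes came from HEK293 cells transiently transfected (Lipofectamine 3000) with sequence-confirmed site-directed K393 mutant hURAT1 plasmids; control membranes came from cells transfected with pECFP empty vector. Cells were harvested in ice-cold 25 mM HEPES pH 7.3 with 125 mM sodium gluconate, and membranes were extracted with a kit. Protein was incubated at room temperature, then rapid-filtered, washed with ice-cold DPBS, dissolved in 0.1 M NaOH and scintillation-counted. n = 3, mean ± SD.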

[2] = molecular target: T2, URAT1 K393E mutant (Homo sapiens, UniProt Q96S37, K393E); experiment: 14C-uric acid binding assay with membrane protein; conditions: 2.5 μg membrane protein, 25 μM 14C-uric acid, 30 min
T2 sequence (Q96S37 1-553 K393E): T1 sequence (Q96S37 1-553 K393A) with A393E
Method in brief: as §1

[3] = molecular target: T3, URAT1 WT (Homo sapiens, UniProt Q96S37); experiment: Saturation kinetic experiment of 14C-uric acid uptake; format: cell-based; conditions: wild-type group
T3 sequence (Q96S37 1-553): T1 sequence (Q96S37 1-553 K393A) with A393K

[4] = molecular target: T4, URAT1 K393H mutant (Homo sapiens, UniProt Q96S37, K393H); experiment: 14C-uric acid uptake assay in transfected HEK293 cells; format: cell-based; conditions: K393H, HEK293 cells
T4 sequence (Q96S37 1-553 K393H): T1 sequence (Q96S37 1-553 K393A) with A393H

[5] = molecular target: T4, URAT1 K393H mutant; experiment: Competitive inhibition test of unlabeled uric acid on 14C-uric acid uptake; format: cell-based

14C-uric acid binding compared with WT [1]: significant loss
14C-uric acid binding compared with WT [2]: significant loss
Vmax [3]: 654.12 µM
14C-uric acid transport capacity compared with WT [4]: slightly reduced
IC50 [5]: 121 ± 5.98 µM
SMILES: O=c1[nH]c(=O)c2[nH]c(=O)[nH]c2[nH]1 [uric acid]
